# Sampled rows, rich in hits. Any-hit rate of the full collection: about 1.9%.
# UBC13 inh: inhibitors of human UBC13 polyubiquitin chain formation | P61088 | TR-FRET | inhibition, % at 20 µM | hit rate 0.47% among 330,000 | AID 485273; in the data active = inhibition above about 45%, passing the limit was not always enough
# Target sequence (P61088 whole entry, looked up): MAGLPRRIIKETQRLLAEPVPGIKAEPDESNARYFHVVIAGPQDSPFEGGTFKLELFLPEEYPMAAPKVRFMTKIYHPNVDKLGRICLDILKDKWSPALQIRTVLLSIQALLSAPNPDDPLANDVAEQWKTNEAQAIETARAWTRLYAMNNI
# Neddyl block: inhibitors of human cullin neddylation | TR-FRET cullin neddylation, biochemical | inhibition, % at 25 µM | hit rate 0.58% among 360,000; in the data active = inhibition above about 36%
# SR-BI DiI-HDL act: SR-BI HDL lipid transfer activation. CHO ldlA[mSR-BI] cells, DiI-HDL uptake fluorescence, 3 h; 100 = double the neutral-control signal. activation, % at 12.5 µM. hit rate 0.096% among 320,000. AID 504775;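 active = mean replicate activation of at least 60% and every replicate at or above 60%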;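 note: 0% = median plate neutral-control signal and 100% = twice that signal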
#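 System: LDL receptor-deficient CHO ldlA cells overexpressing murine SR-BI | Timing: 3 h uptake period with compound, 37 °C | Medium: HEPES-buffered (25 mM, pH 7.4) F12 plus 0.5% BSA | Dosing: Single-point compound dose | Signal: Bottom-read fluorescence, 550/595 nm | Read-out: Retained DiI signal reflecting DiI-HDL uptake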
# SR-BI DiI inh: mouse SR-BI HDL lipid transfer inhibition | Q61009 | ldlA[mSR-BI] CHO cells, DiI-HDL uptake fluorescence, 3 h | inhibition, % at 12.5 µM | hit rate 0.96% among 320,000 | AID 488896;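 active = mean replicate inhibition of at least 70% and a set share of replicates each scoring 70 or more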;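 note: 0% = median of neutral control wells and 100% = median of positive control wells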
# Neddyl inh conf: cullin neddylation inhibition, confirmation | shares compounds with Neddyl block | TR-FRET cullin neddylation biochemical assay | calls only at 25 µM | hit rate 13% among 1,800 | AID 652217; in the data active = inhibition above about 40%;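 note: neddylation substrate is the cullin 1 ring ligase complex with SKP2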
# The depositor's hits bear a star; i = inactive; . = no result shown; + = active, no number.
SMILES,UBC13 inh,Neddyl block,SR-BI DiI-HDL act,SR-BI DiI inh,Neddyl inh conf
Cc1c(C(=O)O)sc2nc(/C=C/c3cccc(F)c3)[nH]c(=O)c12,-13,40*,6,-6,.
COc1ccccc1/C=N/NC(=O)c1cc2c(ccc3ccccc32)o1,2,60*,-40,40,i
COc1cccc(CNCCSc2nnnn2C)c1,-12,0,60*,-60,.
Cc1noc(C)c1NC(=O)Nc1ccc2c(c1)C(=O)N([C@H](C)CO)C[C@H](C)[C@@H](CN(C)S(=O)(=O)c1cccs1)O2,-12,0,10,-10,.
COc1ccc(O)c(/C=N/n2c(-c3ccco3)csc2=Nc2cccnc2)c1,4,21,-65,65,.
CC(C)(C)SCCNC(=O)c1ccc(Cl)c([N+](=O)[O-])c1,3,-19,79*,-79,.
CCOC(=O)C1CC(=NO)c2ccc(OC)c(OC)c2C1 (stereo not given),.,40*,.,.,i
Cc1c(C)c2cc(Cl)c(OCc3nn[nH]n3)cc2oc1=O,10,47*,23,-23,i
N#Cc1ccc(/C=C(\C(=O)C(=O)O)c2ccc3ccccc3n2)cc1,-18,39*,.,.,i
O=C(NCCC(=O)N1CCC2(CC1)NCCc1[nH]cnc12)c1cccc(Cl)c1,4,3,10,-10,.
COC(=O)Nc1nc(-c2ccccc2)c(C(=O)c2ccccc2)s1,6,-75,-91,91*,.
O=C(N/N=C/c1c(O)n(-c2ccccc2Cl)c(=O)c2ccccc12)C1COc2ccccc2O1 (stereo not given),-10,48*,5,-5,i
CCOc1ccc(C2NC(=O)c3ccccc3O2)cc1OCC (stereo not given),3,41*,0,0,i
COC(=O)c1cc(NC(=O)c2c(-c3ccccc3)noc2C)ccc1N1CCOCC1,7,38*,-12,12,i
Cc1cccn2c(=O)c3cc(C(=O)N4CCCCC4C)sc3nc12 (stereo not given),11,51*,-9,9,+
CCOc1ccc(OCCC(=O)Nc2ccccc2C(=O)NC2CC2)cc1,.,14,.,.,.
COc1ccc(NC(=S)NNc2ccc([N+](=O)[O-])cc2S(=O)(=O)Nc2ccc(C)cc2C)cc1,-66,-31,-77,77*,.
COC(=O)C1=C(C)N=C2SC(C#N)=C(N)N2C1c1ccc(OCc2ccccc2)cc1 (stereo not given),3,42*,-39,39,i
CCOC(=O)N1CCN(C(=O)CSc2ccc3nnc(-c4ccccn4)n3n2)CC1,0,44*,32,-32,i
COc1ccc(C(=O)Nc2ccc(S(=O)(=O)Nc3ncccn3)cc2)cc1OC,1,-2,4,-4,.
COc1ccc2sc(NC(=O)c3ccco3)nc2c1,4,40*,-22,22,i
c1cn2c(-c3ccoc3)cncc2n1,.,41*,.,.,+
O=C(O)c1sc2cc(C(F)(F)F)cnc2c1-c1cccs1,2,41*,26,-26,+
O=C(CSc1nc(=O)n(Cc2ccccn2)c2c1CCC2)Nc1ccc(F)cc1F,-3,7,-4,4,.
CCOC(=O)c1c(CN(CC)CC)oc2cc(Br)c(O)cc12,1,-6,.,.,.
SMILES,UBC13 inh,Neddyl block,SR-BI DiI-HDL act,SR-BI DiI inh,Neddyl inh conf
Cc1sc(NC(=O)C2CSC3(C)CCC(=O)N23)nc1-c1ccccc1 (stereo not given),-5,2,-13,13,.
N#CCCN=C(NS(=O)(=O)c1ccccc1)c1ccccc1,3,3,.,.,.
O=C(NCc1cccnc1)c1cc(S(=O)(=O)N2CCCC2)c(Cl)cc1Cl,5,0,.,.,.
Cc1cccc(N2NC(=O)/C(=C/c3ccc(-c4ccc(Cl)c(C(=O)O)c4)o3)C2=O)c1,.,14,14,-14,.
Cn1ncc2c(=O)[nH]c(N)nc21,.,3,19,-19,.
O=C(Nc1ccccc1C(=O)NCCCN1CCOCC1)c1ccc(F)cc1,2,0,35,-35,.
CC1=C(C(=O)N(C)C)CC(CC(=O)NCCc2ccccn2)C(=O)N1CCCN1CCCC1=O (stereo not given),.,-12,.,.,.
Cc1ccc(-c2cc(-c3ccco3)c(C#N)c(=O)[nH]2)cc1,-33,96*,.,.,i
CN(C)CCNc1ncnc2c1ncn2[C@H]1CN(Cc2cccnc2)C[C@@H](CO)O1,.,9,.,.,.
CCN(CC)c1cc(C)c2cc(NC(=O)c3ccccc3OC)ccc2n1,-1,43*,-35,35,i
Cc1noc(C)c1C(=O)N1CCC1(C)C(=O)NS(=O)(=O)c1ccccc1C(F)(F)F (stereo not given),.,-2,.,.,.
CN(C)CCSc1nc(N)c2c3c(sc2n1)CN(C)CC3,75*,39*,11,-11,i
CC(C)(C)n1nnnc1SCC(=O)Nc1nn(-c2ccccc2)nc1C(N)=O,-11,48*,-11,11,i
COc1ccc([N+](=O)[O-])cc1NC(=O)C(C)c1ccccc1 (stereo not given),-1,-26,-11,11,.
COc1ccc(C(=O)N/C(=C\c2ccc3c(c2)OCO3)C(=O)Nc2cccc(C(=O)O)c2)cc1,-7,-11,7,-7,.
C(=N\c1c(-c2ccccc2)nc2n1CCS2)/c1ccccc1,-4,-16,-34,34,.
COc1ccccc1-n1cnc2cc(NCc3ccccc3O)ccc21,5,12,-10,10,.
Cc1cc(C)c(O)c(CN(C)Cc2cc(Cl)cc(Cl)c2O)c1,.,38*,-112,112*,i
OC[C@@H]1CN(Cc2ccc(-c3ccccc3)cc2)C[C@H](n2cnc3c(N4CCOCC4)ncnc32)O1,.,-10,.,.,.
CCc1ccc(S(=O)(=O)c2n[nH]n3c2nc(=O)c2ccccc23)cc1,1,46*,9,-9,i
C=CCNC(=S)N1CCN(c2cc3c(cc2F)c(=O)c(C(=O)O)cn3CC)CC1,12,32,-58,58,.
CN(C)C(=O)c1ccc2c3c(cccc13)CC2,-12,-3,-12,12,.
COc1ccc(-c2oc3ncnc(NCCCN4CCOCC4)c3c2-c2ccc(OC)cc2)cc1,32,.,-34,34,.
COc1ccc(CCN(C)C(=O)c2ccc(C)c(S(=O)(=O)N3CCCCC3)c2)cc1OC,9,-14,-8,8,.
NC1=NC(=O)/C(=C/c2c(OS(=O)(=O)c3ccc(Cl)cc3)ccc3ccccc23)S1,5,41*,22,-22,i
COc1ccccc1NC(=O)C/C(N)=N/OCC(=O)Nc1cccc(Cl)c1,8,3,-14,14,.

# Assay outcomes as filed in PubChem BioAssay.
